Results of several laboratories.
Compare with care: the assays were run in different laboratories.
ache: Acetylcholinesterase (ache, Electrophorus electricus, UniProt O42275)
MAP3K21: Mitogen-activated protein kinase kinase kinase 21 (MAP3K21, Homo sapiens, UniProt Q5TCX8)
STK17B: Serine/threonine-protein kinase 17B (STK17B, Homo sapiens, UniProt O94768)
RPS6KB2: Ribosomal protein S6 kinase beta-2 (RPS6KB2, Homo sapiens, UniProt Q9UBS0)
STK32A: Serine/threonine-protein kinase 32A (STK32A, Homo sapiens, UniProt Q8WU08)

Compound | target | test | test system | setting | quantity | value
COc1cc2c(cc1OC)C(=O)N(CC1CCN(Cc3ccccn3)CC1)C2 | ache | enzyme activity, inhibitor |  | 1 µM | inhibition | 8.01%
Cc1ccc(C(=O)NCc2ccsc2)cc1C#Cc1cn(C(C)C)c2ncnc(N)c12 | MAP3K21 | enzyme activity, inhibitor |  | 1 µM | activity vs control | 81%
O=C(NCCCNc1nc(Nc2cccc(CN3CCOCC3)c2)ncc1C1CC1)C1CCC1 | STK17B | enzyme activity, inhibitor, radiometric |  | 1 µM | remaining activity | 7%
COc1cc2c(cc1OC)C(=O)N(CC1CCN(Cc3cccc(C#N)c3)CC1)C2 | ache | enzyme activity, inhibitor |  | 1 µM | inhibition | 4.99%
O[C@@H]1[C@H](O)CO[C@H]1n1cnc2c(NCc3cccc(Cl)c3)nc(Cl)nc21 | Adenosine receptor A1 (ADORA1, Homo sapiens, UniProt P30542) | ligand displacement, radioligand |  | 10 µM, cell membranes | inhibition | 36%
CC(C)(O)[C@H]1CC[C@H](Nc2ccc3ncc(-c4cccc(C(F)(F)F)c4)n3n2)CC1 | RPS6KB2 | enzyme activity, inhibitor |  | 1 µM | remaining activity | 82.3%
O=C(Nc1cccc(Nc2ncc(Br)c(NCCc3cnc[nH]3)n2)c1)N1CCCC1 | STK17B | enzyme activity, inhibitor, radiometric |  | 1 µM | remaining activity | 1%
CC/C=C\C/C=C\C/C=C\C/C=C\C/C=C\C/C=C\CCC(=O)O | Polyunsaturated fatty acid lipoxygenase ALOX15 (ALOX15, Homo sapiens, UniProt P16050) | enzyme activity, substrate, absorbance |  |  | Km | 6.7 µM
c1cc(CN2CCOCC2)cc(Nc2ncc(C3CC3)c(NCCc3c[nH]cn3)n2)c1 | STK17B | enzyme activity, inhibitor, radiometric |  | 1 µM | remaining activity | 14%
COc1cc2c(cc1OC)C(=O)N(Cc1ccccn1)C2 | ache | enzyme activity, inhibitor |  | 1 µM | inhibition | 4.59%
O=C(NCCCNc1nc(Nc2cccc(NC(=O)N3CCCC3)c2)ncc1C1CC1)C1CCC1 | STK17B | enzyme activity, inhibitor, radiometric |  | 1 µM | remaining activity | 3%
CC(C)(C)c1nc2c(s1)c1nc(N)ncc1c1ccc(NS(=O)(=O)c3c(F)cccc3F)c(F)c12 | MAP3K21 | enzyme activity, inhibitor, radiometric |  | 1 µM | remaining activity | 90%
CCc1cc(/C(C)=N/OCc2ccc(C3CCCCC3)c(C(F)(F)F)c2)ccc1CN1CC(C(=O)O)C1 | Sphingosine 1-phosphate receptor 1 (S1PR1, Homo sapiens, UniProt P21453) | calcium signal, agonist, fluorescence | HUVEC |  | Emax | 85%
COc1cc2c(cc1OC)C(=O)N(Cc1ccc3ccccc3n1)C2 | ache | enzyme activity, inhibitor |  | 1 µM | inhibition | 3.28%
COC(=O)C(C)Oc1ccc2c(C)cc(=O)oc2c1 (stereo not drawn) | Aldehyde dehydrogenase 1A1 (ALDH1A1, Homo sapiens, UniProt P00352, N121S) | enzyme activity, inhibitor, absorbance |  | 10 µM | remaining activity | 82.8%
O=C(NCCCNc1ccnc(Nc2cccc(NC(=O)N3CCCC3)c2)n1)C1CCC1 | STK17B | enzyme activity, inhibitor, radiometric |  | 1 µM | remaining activity | 17%
COc1nccc(CN2Cc3cc(OC)c(OC)cc3C2=O)n1 | ache | enzyme activity, inhibitor |  | 1 µM | inhibition | -0.39%
Cn1c2c(Cl)c(Cl)ccc2c2cc[nH]c(=O)c21 | STK32A | thermal stability, DSF |  | 10 µM | ΔTm | -0.4 °C
COc1cc2c(cc1OC)C(=O)N(Cc1ccc(F)nc1)C2 | ache | enzyme activity, inhibitor |  | 1 µM | inhibition | -1.57%
O=C(NCCCNc1nc(Nc2cccc(NC(=O)N3CCCC3)c2)ncc1Br)C1CCC1 | STK17B | enzyme activity, inhibitor, radiometric |  | 1 µM | remaining activity | 0%
CCCOc1ccc(OC)c(F)c1C(=O)c1ccc(C(=O)N[C@@H]2CNC[C@H]2NC(=O)c2ccc3[nH]ncc3c2)cc1 | RAC-gamma serine/threonine-protein kinase (AKT3, Homo sapiens, UniProt Q9Y243) | enzyme activity, inhibitor |  | 0.1 µM | remaining activity | 88%
N#CC1c2c([nH]c3c(Cl)c(Cl)ccc23)C(=O)NC12CCCCC2 (racemic) | STK32A | thermal stability, DSF |  | 10 µM | ΔTm | 0.1 °C
NS(=O)(=O)c1ccc(CNc2nc(Nc3cccc(NC(=O)N4CCCC4)c3)ncc2C2CC2)cc1 | STK17B | enzyme activity, inhibitor, radiometric |  | 1 µM | remaining activity | 77%
Cn1c2c(c3ccc(Cl)c(Cl)c31)C(C#N)C1(CCCC1)NC2=O (stereo not drawn) | STK32A | thermal stability, DSF |  | 10 µM | ΔTm | -0.2 °C
Cc1nn(CC(F)(F)F)cc1Nc1ncc(Br)c(NCc2ccc(S(N)(=O)=O)cc2)n1 | STK17B | enzyme activity, inhibitor, radiometric |  | 1 µM | remaining activity | 47%
COc1cc2c(cc1OC)C(=O)N(CC1CCN(Cc3ccsc3)CC1)C2 | ache | enzyme activity, inhibitor |  | 1 µM | inhibition | 13.9%
CC(C)(C)c1nc(-c2cccc(NS(=O)(=O)c3c(F)cccc3F)c2F)c(-c2ccnc(N)n2)s1 | RPS6KB2 | enzyme activity, inhibitor, radiometric |  | 1 µM | remaining activity | 98%
